The values below come from ChEMBL document CHEMBL2375287, “A novel series of histamine H4 receptor antagonists based on the pyrido[3,2-d]pyrimidine scaffold: comparison of hERG binding and target residence time with PF-3893787” (Bioorg Med Chem Lett, 2013).

Test [1] concerns the target T1, Histamine H4 receptor (Homo sapiens, UniProt Q9H3N8). Kind of test: Displacement of [3H]histamine from human histamine H4 receptor expressed in HEK cells. It counts as cell-based, HEK293. In a few lines: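 Displacement of [3H]histamine from membranes of HEK cells transiently expressing human H4R, H3R or H1R. pKi given as mean ± SEM of at least three independent measurements; n = 2 where noted.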
(In general: Displacement assays read how much labelled ligand stays bound in the presence of the test substance.)

Test [2] has as its target Voltage-gated inwardly rectifying potassium channel KCNH2 (Homo sapiens, UniProt Q12809). Kind of test: Displacement of [3H]astemizole from human ERG channel.
In test [3] the target is Histamine H3 receptor (Homo sapiens, UniProt Q9Y5N1). The test can be described thus: Displacement of [3H]histamine from human histamine H3 receptor expressed in HEK cells. The test is classed as cell-based, HEK293.
The species named for test [4] is Homo sapiens. Kind of test: Selectivity ratio of Ki for human histamine H3 receptor to Ki for human histamine H4 receptor.
Test [5] addresses Histamine H1 receptor (Homo sapiens, UniProt P35367). Kind of test: Displacement of [3H]histamine from human histamine H1 receptor expressed in HEK cells.
Test [6] deals with T1, Histamine H4 receptor. The test can be described thus: Antagonist activity at human histamine H4 receptor expressed in HEK cells assessed as inhibition of histamine-induced [35S]GTPgammaS binding. The test is classed as functional, cell-based, HEK293. Conditions: for pKb: HEK293. (Binding of GTPγS marks nucleotide exchange on a G protein.)
Test [7] has as its target T1, Histamine H4 receptor. Kind of test: Displacement of [3H]histamine from human histamine H4 receptor expressed in HEK cells by competitive kinetic analysis. It counts as cell-based, HEK293.
The target of test [8] is T2, Histamine H4 receptor (Mus musculus, UniProt Q91ZY2).
T2 sequence (Q91ZY2 whole entry): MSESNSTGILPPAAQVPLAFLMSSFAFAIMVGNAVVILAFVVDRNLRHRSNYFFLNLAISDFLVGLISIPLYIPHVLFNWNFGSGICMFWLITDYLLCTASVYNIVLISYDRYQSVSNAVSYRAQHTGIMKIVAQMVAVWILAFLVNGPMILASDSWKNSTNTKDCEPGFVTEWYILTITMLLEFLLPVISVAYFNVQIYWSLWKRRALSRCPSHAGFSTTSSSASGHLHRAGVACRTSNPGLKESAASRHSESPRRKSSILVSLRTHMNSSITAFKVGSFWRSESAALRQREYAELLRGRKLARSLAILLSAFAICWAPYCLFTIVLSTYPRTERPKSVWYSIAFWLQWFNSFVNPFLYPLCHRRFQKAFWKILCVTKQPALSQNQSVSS
Kind of test: Binding affinity to mouse histamine H4 receptor.

Test [9] concerns the target Histamine H4 receptor (Rattus norvegicus, UniProt Q91ZY1). The test can be described thus: Binding affinity to rat histamine H4 receptor.
Test [10] deals with Histamine H2 receptor (Homo sapiens, UniProt P25021). Kind of test: Displacement of [3H]histamine from human histamine H2 receptor expressed in HEK cells.
Chain of Histamine H2 receptor (P25021 whole entry): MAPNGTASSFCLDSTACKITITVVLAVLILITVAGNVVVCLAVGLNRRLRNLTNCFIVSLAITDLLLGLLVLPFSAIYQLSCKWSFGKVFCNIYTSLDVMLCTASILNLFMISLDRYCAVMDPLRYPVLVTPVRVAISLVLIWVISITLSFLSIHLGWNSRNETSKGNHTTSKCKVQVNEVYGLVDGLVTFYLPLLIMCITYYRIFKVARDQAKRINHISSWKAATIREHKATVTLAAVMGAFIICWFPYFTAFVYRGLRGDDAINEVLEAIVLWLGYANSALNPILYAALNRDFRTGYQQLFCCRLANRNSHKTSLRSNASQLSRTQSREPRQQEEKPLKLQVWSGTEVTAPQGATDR

T1 sequence (Q9H3N8 whole entry): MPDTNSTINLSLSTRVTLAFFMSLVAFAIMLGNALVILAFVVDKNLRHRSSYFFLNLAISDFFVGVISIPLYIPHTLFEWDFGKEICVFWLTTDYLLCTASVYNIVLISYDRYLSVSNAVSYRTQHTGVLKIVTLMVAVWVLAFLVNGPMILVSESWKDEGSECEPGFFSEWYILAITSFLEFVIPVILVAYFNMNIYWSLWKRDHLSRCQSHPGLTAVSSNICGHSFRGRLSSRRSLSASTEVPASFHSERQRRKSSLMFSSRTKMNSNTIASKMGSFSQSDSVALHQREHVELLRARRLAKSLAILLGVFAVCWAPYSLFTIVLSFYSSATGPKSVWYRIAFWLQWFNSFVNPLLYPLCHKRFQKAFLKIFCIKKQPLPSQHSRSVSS
Chain of Voltage-gated inwardly rectifying potassium channel KCNH2 (Q12809 whole entry): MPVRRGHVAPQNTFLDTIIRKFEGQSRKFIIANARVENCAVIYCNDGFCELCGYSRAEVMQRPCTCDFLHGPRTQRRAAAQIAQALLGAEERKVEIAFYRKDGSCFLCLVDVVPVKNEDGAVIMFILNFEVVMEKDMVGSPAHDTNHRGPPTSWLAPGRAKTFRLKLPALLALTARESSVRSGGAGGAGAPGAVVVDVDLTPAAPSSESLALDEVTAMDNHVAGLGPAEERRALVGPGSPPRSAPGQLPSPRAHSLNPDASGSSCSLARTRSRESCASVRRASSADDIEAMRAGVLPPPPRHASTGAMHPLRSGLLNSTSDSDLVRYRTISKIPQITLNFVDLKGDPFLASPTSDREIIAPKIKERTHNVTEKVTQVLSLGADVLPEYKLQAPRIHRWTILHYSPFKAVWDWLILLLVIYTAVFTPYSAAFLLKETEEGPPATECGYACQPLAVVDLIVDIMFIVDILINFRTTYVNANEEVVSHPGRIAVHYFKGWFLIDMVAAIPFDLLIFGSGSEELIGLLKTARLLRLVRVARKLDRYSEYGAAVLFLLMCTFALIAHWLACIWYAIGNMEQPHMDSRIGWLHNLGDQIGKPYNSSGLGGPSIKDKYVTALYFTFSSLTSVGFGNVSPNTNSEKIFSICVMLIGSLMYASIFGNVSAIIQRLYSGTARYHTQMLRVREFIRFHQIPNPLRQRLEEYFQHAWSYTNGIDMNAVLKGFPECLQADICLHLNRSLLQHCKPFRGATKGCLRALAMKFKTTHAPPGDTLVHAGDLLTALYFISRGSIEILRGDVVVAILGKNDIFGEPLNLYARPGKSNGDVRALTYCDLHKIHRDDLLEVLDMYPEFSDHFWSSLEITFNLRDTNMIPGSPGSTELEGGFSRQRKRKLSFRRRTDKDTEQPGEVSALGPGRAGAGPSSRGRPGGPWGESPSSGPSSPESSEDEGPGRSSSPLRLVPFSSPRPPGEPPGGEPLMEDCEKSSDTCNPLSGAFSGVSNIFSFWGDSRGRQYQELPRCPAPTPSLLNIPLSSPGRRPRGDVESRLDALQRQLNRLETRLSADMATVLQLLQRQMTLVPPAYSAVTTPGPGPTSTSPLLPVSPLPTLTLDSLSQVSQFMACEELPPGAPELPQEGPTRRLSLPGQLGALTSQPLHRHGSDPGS
Chain of Histamine H3 receptor (Q9Y5N1 whole entry): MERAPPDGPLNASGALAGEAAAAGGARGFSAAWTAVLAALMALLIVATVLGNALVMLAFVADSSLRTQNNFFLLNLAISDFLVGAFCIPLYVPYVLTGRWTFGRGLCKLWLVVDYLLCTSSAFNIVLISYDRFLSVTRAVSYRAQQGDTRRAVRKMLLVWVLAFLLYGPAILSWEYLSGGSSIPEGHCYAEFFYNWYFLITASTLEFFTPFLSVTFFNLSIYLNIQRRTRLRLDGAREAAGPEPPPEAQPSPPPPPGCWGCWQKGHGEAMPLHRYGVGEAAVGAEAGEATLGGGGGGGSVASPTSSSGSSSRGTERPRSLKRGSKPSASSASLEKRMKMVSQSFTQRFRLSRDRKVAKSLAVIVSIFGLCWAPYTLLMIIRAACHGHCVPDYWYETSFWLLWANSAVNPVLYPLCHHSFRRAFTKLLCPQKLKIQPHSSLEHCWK
Chain of Histamine H4 receptor (Rattus norvegicus, UniProt Q91ZY1) (Q91ZY1 whole entry): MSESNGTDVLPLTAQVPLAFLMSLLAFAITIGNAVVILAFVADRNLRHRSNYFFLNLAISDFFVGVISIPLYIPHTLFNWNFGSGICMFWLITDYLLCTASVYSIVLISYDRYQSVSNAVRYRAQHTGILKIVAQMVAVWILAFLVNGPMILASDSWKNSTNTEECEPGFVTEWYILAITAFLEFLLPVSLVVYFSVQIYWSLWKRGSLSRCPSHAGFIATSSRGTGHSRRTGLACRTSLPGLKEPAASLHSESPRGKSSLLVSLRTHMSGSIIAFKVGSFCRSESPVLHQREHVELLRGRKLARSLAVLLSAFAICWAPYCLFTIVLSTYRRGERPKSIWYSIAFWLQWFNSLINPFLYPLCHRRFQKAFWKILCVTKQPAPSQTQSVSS
Chain of Histamine H1 receptor (P35367 whole entry): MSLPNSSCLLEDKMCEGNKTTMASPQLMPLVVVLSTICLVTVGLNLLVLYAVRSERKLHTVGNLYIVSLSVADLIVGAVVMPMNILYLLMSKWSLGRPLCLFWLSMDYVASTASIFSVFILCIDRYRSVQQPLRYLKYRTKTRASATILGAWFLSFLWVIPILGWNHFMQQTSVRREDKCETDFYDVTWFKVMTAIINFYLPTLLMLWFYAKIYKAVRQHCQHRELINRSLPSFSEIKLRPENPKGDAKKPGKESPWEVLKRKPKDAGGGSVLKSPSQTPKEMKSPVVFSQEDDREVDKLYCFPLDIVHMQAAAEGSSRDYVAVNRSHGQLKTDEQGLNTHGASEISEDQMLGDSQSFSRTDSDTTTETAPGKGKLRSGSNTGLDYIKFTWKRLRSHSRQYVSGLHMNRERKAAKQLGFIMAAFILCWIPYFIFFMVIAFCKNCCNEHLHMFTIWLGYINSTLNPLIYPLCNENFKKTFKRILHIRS

The term Ki denotes the equilibrium dissociation constant of an inhibitor or competing ligand from its target. A lower Ki goes with tighter binding. `CCc1ccc2c(N3CC[C@@H](NC)C3)nc(N)nc2c1`: the Ki in [1] is 17 nM; in test [2] it was 2750 nM; in [3], 603 nM. The Ratio Ki in test [4] turned out to be 56.
Take `CNC1CN(c2nc(N)nc3cc(C(C)C)cnc23)C1`: the inhibition constant Ki in test [1] was 25.1 nM; in test [3] it was 832 nM.
In the case of `CN[C@@H]1CCN(c2nc(N)nc3cc(C4CC4)cnc23)C1`, the Ki was 10.2 nM in test [1], > 100000 nM in test [2] and 1000 nM in test [3]. In addition, the Ratio Ki in test [4] worked out at 98.
In the case of `CN1CCN(c2nc(N)nc3cccnc23)CC1`, affinity in test [1] was put at a Ki of 30.9 nM.
The IC50 is the concentration that inhibits the measured activity by half. Usually pKb stands for the negative decadic logarithm of the Kb, by convention in mol/L. The Kd is the equilibrium constant for the complex coming apart. A low value points to tighter binding. With `CNC1CN(c2nc(N)nc3cc(C4CC4)cnc23)C1`, the Ki in test [1] is 5.25 nM; in [5], 20900 nM; in test [2] it was > 100000 nM; in test [8], 15.1 nM; in [9] it was 29.5 nM; in test [3], 631 nM. Further, in [6], the IC50 is 70.8 nM. In addition, the negative logarithm of the Kb (pKb) in test [6] was 8.33. Binding in [7] was put at a Kd of 13.5 nM. In addition, in [4], the Ratio Ki came to 120.
For `CNC1CN(c2nc(N)nc3cc(C4CCCC4)ccc23)C1`, the Ki was 3.39 nM in [1], 832 nM in [2] and 158 nM in test [3]. Besides, the Ratio Ki in test [4] amounted to 47.
Regarding `CCc1cnc2c(N3CCN(C)CC3)nc(N)nc2c1`, the values for the Ki in test [1] and in test [3] were 9.33 nM and 214 nM, respectively.
Regarding `CN[C@@H]1CCN(c2nc(N)nc3cc(C(C)C)cnc23)C1`, the Ki is 12.3 nM in [1] and 145 nM in test [3]. The Ratio Ki in test [4] turned out to be 12.
For the compound `CN1CCN(c2nc(N)nc3ccccc23)CC1`, the Ki in test [1] was 44.7 nM.
As for `CNC1CN(c2nc(N)nc3cc(C(C)(C)C)ccc23)C1`, the Ki was 15.1 nM in [1] and 490 nM in test [3]. For the same compound, in test [4], the Ratio Ki was 32.
Turning to `Nc1nc(N2CCNCC2)c2ccc(C3CCCC3)cc2n1`, the Ki is 12.3 nM in [1], 3390 nM in test [2] and 331 nM in test [3]. The Ratio Ki in test [4] was 27.
Turning to `CNC1CN(c2nc(N)nc3cc(C4CC4)ccc23)C1`, the results for the Ki in test [1], in test [2] and in [3] were 7.08 nM, 3630 nM and 692 nM, respectively. Moreover, in test [4], the Ratio Ki was 98.
As for `CCc1cnc2c(N3CC(NC)C3)nc(N)nc2c1`, the Ki was 10.7 nM in [1]; 33900 nM in [5]; 14100 nM in test [10]; 34700 nM in test [2]; 50.1 nM in [8]; 70.8 nM in test [9]. In test [3], this compound had a Ki of 776 nM. Also, in [6], the concentration for half-maximal inhibition (IC50) is 112 nM. For the same compound, the negative-log Kb (pKb) in test [6] was 8.14. In addition, in test [7], the Kd is 8.51 nM. Further, the Ratio Ki in [4] worked out at 72.
As for `CN[C@@H]1CCN(c2cc(NCC3CC3)nc(N)n2)C1` [ADRIFORANT], the Ki in [1] is 10.2 nM; in test [2] it was 3470 nM; in test [8], 55 nM; in [9], 55 nM; in test [3], 186 nM. Besides, the IC50 in [6] is 53.7 nM. Further, the pKb in [6] came to 8.46. The same compound had a Kd in test [7] of 25.1 nM. Moreover, the Ratio Ki in test [4] turned out to be 22.
As for `CCc1cnc2c(N3CC[C@@H](NC)C3)nc(N)nc2c1`, the Ki in test [1] is 9.12 nM; in test [5], 11200 nM; in test [10], 3160 nM; in test [2] it was 43700 nM; in test [8], 85.1 nM; in test [9] it was 138 nM. For the same compound, in [3], affinity was put at a Ki of 1510 nM. The IC50 in test [6] was 126 nM. The pKb in test [6] turned out to be 8.08. This compound also showed a Kd in test [7] of 21.4 nM. Also, the Ratio Ki in test [4] is 166.
In the case of `CC(C)(C)c1ccc2c(N3CCNCC3)nc(N)nc2c1`, the Ki in test [1] is 35.5 nM; in test [3], 851 nM. Further, the Ratio Ki in test [4] turned out to be 24.
`CCc1ccc2c(N3CCNCC3)nc(N)nc2c1`: the Ki is 14.8 nM in test [1], 1510 nM in test [2] and 219 nM in test [3]. For the same compound, in test [4], the Ratio Ki turned out to be 15.
Turning to `CN[C@@H]1CCN(c2nc(N)nc3cc(C4CC4)ccc23)C1`, the Ki in test [1] was 21.9 nM; in test [3], 178 nM. In [4], the Ratio Ki is 8.
As to `CCc1ccc2c(N3CC(NC)C3)nc(N)nc2c1`, the figures for the Ki in test [1], in test [2] and in [3] were 11.2 nM, 2450 nM and 617 nM, respectively. Also, the Ratio Ki in test [4] was 89.
`Nc1nc(N2CCNCC2)c2ccc(-c3ccco3)cc2n1` had a Ki in [1] of 15.1 nM. Further, in test [7], the Kd was 40.7 nM.
Take `CNC1CN(c2nc(N)nc3cc(C#N)cnc23)C1`: the Ki in [1] was 53.7 nM; in [2], > 100000 nM; in [3], 9550 nM. Moreover, the Ratio Ki in test [4] was determined as 186.
Take `Nc1nc(N2CCNCC2)c2ccc(C3CC3)cc2n1`: the Ki is 11.5 nM in test [1], 4680 nM in test [2] and 155 nM in test [3]. In addition, the Ratio Ki in test [4] came out at 13.
For the compound `CNC1CN(c2nc(N)nc3cc(C4CCCC4)cnc23)C1`, the Ki was 6.46 nM in [1]; 16600 nM in test [5]; 2820 nM in test [10]; > 100000 nM in test [2]; 19.5 nM in [8]; 27.5 nM in test [9]. Moreover, the Ki in test [3] was 151 nM. Further, in test [6], the IC50 is 97.7 nM. Further, the pKb in test [6] worked out at 8.2. The Kd in [7] was 10.2 nM. Moreover, the Ratio Ki in test [4] was determined as 23.
